According to ChEMBL document CHEMBL3588757, “Structure-based design, synthesis and biological testing of piperazine-linked bis-epipodophyllotoxin etoposide analogs” (Bioorg Med Chem, 2015):

Experiments:
Type in all cases: functional
SK-MEL-28 [1] = experiment: Cytotoxicity against human SK-MEL-28 cells assessed as cell growth at 0.05 uM by SRB assay; conditions: read-out: Activity
786-0 [2] = experiment: Cytotoxicity against human 786-0 cells assessed as cell growth at 0.005 uM by SRB assay; conditions: read-out: Activity
OVCAR-4 [3] = experiment: Cytotoxicity against human OVCAR4 cells assessed as cell growth at 0.5 uM by SRB assay; conditions: read-out: Activity
SK-MEL-2 [4] = experiment: Cytotoxicity against human SK-MEL-2 cells assessed as cell growth at 0.5 uM by SRB assay; conditions: read-out: Activity
KM12 = experiment: Cytotoxicity against human KM12 cells assessed as cell growth at 0.5 uM by SRB assay; conditions: read-out: Activity
SN12C [5] = experiment: Cytotoxicity against human SN12C cells assessed as cell growth at 5 uM by SRB assay; conditions: read-out: Activity
[6] = Cytotoxicity against human Hs578T cells assessed as cell growth at 0.5 uM by SRB assay; conditions: Hs-578T, read-out: Activity
Summary of the method: (§1)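 Measured in the NCI-60 human tumour cell line panel using five-dose testing. Growth was recorded at each dose for each cell line, and a GI50 was derived for each line.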

DU-145 [7] = experiment: Cytotoxicity against human DU145 cells assessed as cell growth at 0.05 uM by SRB assay; conditions: read-out: Activity; summary of the method: as §1
M14 = experiment: Cytotoxicity against human M14 cells assessed as cell growth at 0.5 uM by SRB assay; conditions: read-out: Activity
RXF 393 = experiment: Cytotoxicity against human RXF393 cells assessed as cell growth at 5 uM by SRB assay; conditions: read-out: Activity
SK-MEL-28 [8] = experiment: Cytotoxicity against human SK-MEL-28 cells assessed as cell growth at 50 uM by SRB assay; conditions: read-out: Activity
786-0 [9] = experiment: Cytotoxicity against human 786-0 cells assessed as cell growth at 0.5 uM by SRB assay; conditions: read-out: Activity
BT-549 [10] = experiment: Cytotoxicity against human BT549 cells by SRB assay
BT-549 [11] = experiment: Cytotoxicity against human BT549 cells assessed as cell growth at 0.05 uM by SRB assay; conditions: read-out: Activity
[12] = Cytotoxicity against human NCI-ADR-RES cells assessed as cell growth at 50 uM by SRB assay; conditions: read-out: Activity
COLO 205 = experiment: Cytotoxicity against human COLO205 cells assessed as cell growth at 0.5 uM by SRB assay; conditions: read-out: Activity
HCC 2998 = experiment: Cytotoxicity against human HCC2998 cells assessed as cell growth at 0.05 uM by SRB assay; conditions: read-out: Activity; summary of the method: as §1
UACC-62 = experiment: Cytotoxicity against human UACC62 cells assessed as cell growth at 5 uM by SRB assay; conditions: read-out: Activity
OVCAR-5 = experiment: Cytotoxicity against human OVCAR5 cells by SRB assay
Summary of the method: (§2)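 NCI-60 panel screen; 5-dose testing giving GI50 per cell line, plus a single 10 µM one-dose test. Method details not given beyond the NCI screen.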

SF-268 = experiment: Cytotoxicity against human SF268 cells by SRB assay; summary of the method: as §2
NCI-H23 = experiment: Cytotoxicity against human NCI-H23 cells assessed as cell growth at 0.5 uM by SRB assay; conditions: read-out: Activity
MDA-MB-231 = experiment: Cytotoxicity against human MDA-MB-231/ATCC cells assessed as cell growth at 5 uM by SRB assay; conditions: read-out: Activity
SK-OV-3 = experiment: Cytotoxicity against human SKOV3 cells assessed as cell growth at 0.05 uM by SRB assay; conditions: read-out: Activity
SNB-19 [13] = experiment: Cytotoxicity against human SNB19 cells assessed as cell growth at 0.5 uM by SRB assay; conditions: read-out: Activity
MDA-MB-435 = experiment: Cytotoxicity against human MDA-MB-435 cells assessed as cell growth at 0.05 uM by SRB assay; conditions: read-out: Activity
SR = experiment: Cytotoxicity against human SR cells assessed as cell growth at 0.005 uM by SRB assay; conditions: read-out: Activity
HOP-62 = experiment: Cytotoxicity against human HOP62 cells assessed as cell growth at 50 uM by SRB assay; conditions: read-out: Activity; summary of the method: as §1
NCI-H322M = experiment: Cytotoxicity against human NCI-H322M cells assessed as cell growth at 0.05 uM by SRB assay; conditions: read-out: Activity
A498 = experiment: Cytotoxicity against human A498 cells assessed as cell growth at 5 uM by SRB assay; conditions: read-out: Activity
DU-145 [14] = experiment: Cytotoxicity against human DU145 cells assessed as cell growth at 0.005 uM by SRB assay; conditions: read-out: Activity
HOP-92 = experiment: Cytotoxicity against human HOP92 cells assessed as cell growth at 50 uM by SRB assay; conditions: read-out: Activity; summary of the method: as §1
LOX IMVI = experiment: Cytotoxicity against human LOXIMVI cells by SRB assay; summary of the method: as §2
K562 = experiment: Relative resistance, ratio of IC50 for etoposide-resistant human K/VP.5 cells to IC50 for human K562 cells
SK-MEL-28 [15] = experiment: Cytotoxicity against human SK-MEL-28 cells assessed as cell growth at 0.005 uM by SRB assay; conditions: read-out: Activity
PC-3 = experiment: Cytotoxicity against human PC3 cells assessed as cell growth at 50 uM by SRB assay; conditions: read-out: Activity
SK-MEL-2 [16] = experiment: Cytotoxicity against human SK-MEL-2 cells assessed as cell growth at 5 uM by SRB assay; conditions: read-out: Activity
SNB-19 [17] = experiment: Cytotoxicity against human SNB19 cells assessed as cell growth at 50 uM by SRB assay; conditions: read-out: Activity
OVCAR-4 [18] = experiment: Cytotoxicity against human OVCAR4 cells assessed as cell growth at 50 uM by SRB assay; conditions: read-out: Activity
MOLT-4 = experiment: Cytotoxicity against human MOLT4 cells by SRB assay; summary of the method: as §2
NCI-H460 = experiment: Cytotoxicity against human NCI-H460 cells by SRB assay; summary of the method: as §2
SN12C [19] = experiment: Cytotoxicity against human SN12C cells by SRB assay; summary of the method: as §2
ACHN = experiment: Cytotoxicity against human ACHN cells assessed as cell growth at 0.05 uM by SRB assay; conditions: read-out: Activity
MDA-MB-468 = experiment: Cytotoxicity against human MDA-MB-468 cells assessed as cell growth at 0.005 uM by SRB assay; conditions: read-out: Activity
[20] = read-out: LC50 (the source's name)
[21] = read-out: pLC50 (the source's name) (converted)

COc1cc([C@@H]2c3cc4c(cc3[C@@H](NC(=O)CN3CCN(CCCCCCN5CCN(CC(=O)N[C@@H]6c7cc8c(cc7[C@@H](c7cc(OC)c(O)c(OC)c7)[C@H]7C(=O)OC[C@@H]76)OCO8)CC5)CC3)[C@H]3COC(=O)[C@H]23)OCO4)cc(OC)c1O
growth at 0.05 µM (SK-MEL-28 [1]): 106% | growth at 0.005 µM (786-0 [2]): 89% | growth at 0.5 µM (OVCAR-4 [3]): 90% | growth at 0.5 µM (SK-MEL-2 [4]): 105% | growth at 0.5 µM (KM12): 81% | growth at 5 µM (SN12C [5]): 11% | growth at 0.5 µM [6]: 77% | growth at 0.05 µM (DU-145 [7]): 103% | growth at 0.5 µM (M14): 79% | growth at 5 µM (RXF 393): 66% | growth at 50 µM (SK-MEL-28 [8]): 3% | growth at 0.5 µM (786-0 [9]): 82% | GI50 (BT-549 [10]; read-out: GI50): 0.757 µM | CC50 (BT-549 [10]; [20]): > 50 µM | TGI (BT-549 [10]; read-out: TGI): 4.24 µM | GI50 (BT-549 [10]; read-out: pGI50 (converted)): 0.759 µM | CC50 (BT-549 [10]; [21]): > 50.1 µM | TGI (BT-549 [10]; read-out: pTGI (converted)): 4.27 µM | growth at 0.05 µM (BT-549 [11]): 87% | growth at 50 µM [12]: 87% | growth at 0.5 µM (COLO 205): 60% | growth at 0.05 µM (HCC 2998): 104% | growth at 5 µM (UACC-62): 29% | GI50 (OVCAR-5; read-out: GI50): 7.24 µM | CC50 (OVCAR-5; [20]): > 50 µM | TGI (OVCAR-5; read-out: TGI): > 50 µM | GI50 (OVCAR-5; read-out: pGI50 (converted)): 7.24 µM | CC50 (OVCAR-5; [21]): > 50.1 µM | TGI (OVCAR-5; read-out: pTGI (converted)): > 50.1 µM | GI50 (SF-268; read-out: GI50): 1.38 µM | CC50 (SF-268; [20]): > 50 µM | TGI (SF-268; read-out: TGI): > 50 µM | GI50 (SF-268; read-out: pGI50 (converted)): 1.38 µM | CC50 (SF-268; [21]): > 50.1 µM | TGI (SF-268; read-out: pTGI (converted)): > 50.1 µM | growth at 0.5 µM (NCI-H23): 95% | growth at 5 µM (MDA-MB-231): 79% | growth at 0.05 µM (SK-OV-3): 107% | growth at 0.5 µM (SNB-19 [13]): 66% | growth at 0.05 µM (MDA-MB-435): 96% | growth at 0.005 µM (SR): 90% | growth at 50 µM (HOP-62): -22% | growth at 0.05 µM (NCI-H322M): 105% | growth at 5 µM (A498): 54% | growth at 0.005 µM (DU-145 [14]): 102% | growth at 50 µM (HOP-92): 14% | GI50 (LOX IMVI; read-out: GI50): 0.966 µM | CC50 (LOX IMVI; [20]): > 50 µM | TGI (LOX IMVI; read-out: TGI): 28 µM | GI50 (LOX IMVI; read-out: pGI50 (converted)): 0.977 µM | CC50 (LOX IMVI; [21]): > 50.1 µM | TGI (LOX IMVI; read-out: pTGI (converted)): 28.2 µM | Ratio IC50 (K562): 21.5 | growth at 0.005 µM (SK-MEL-28 [15]): 100% | growth at 50 µM (PC-3): 25% | growth at 5 µM (SK-MEL-2 [16]): 86% | growth at 50 µM (SNB-19 [17]): 11% | growth at 50 µM (OVCAR-4 [18]): 21% | GI50 (MOLT-4; read-out: GI50): 0.233 µM | CC50 (MOLT-4; [20]): > 50 µM | TGI (MOLT-4; read-out: TGI): > 50 µM | GI50 (MOLT-4; read-out: pGI50 (converted)): 0.234 µM | CC50 (MOLT-4; [21]): > 50.1 µM | TGI (MOLT-4; read-out: pTGI (converted)): > 50.1 µM | GI50 (NCI-H460; read-out: GI50): 0.261 µM | CC50 (NCI-H460; [20]): > 50 µM | TGI (NCI-H460; read-out: TGI): 9.45 µM | GI50 (NCI-H460; read-out: pGI50 (converted)): 0.263 µM | CC50 (NCI-H460; [21]): > 50.1 µM | TGI (NCI-H460; read-out: pTGI (converted)): 9.55 µM | GI50 (SN12C [19]; read-out: GI50): 1.31 µM | CC50 (SN12C [19]; [20]): > 50 µM | TGI (SN12C [19]; read-out: TGI): > 50 µM | GI50 (SN12C [19]; read-out: pGI50 (converted)): 1.32 µM | CC50 (SN12C [19]; [21]): > 50.1 µM | TGI (SN12C [19]; read-out: pTGI (converted)): > 50.1 µM | growth at 0.05 µM (ACHN): 98% | growth at 0.005 µM (MDA-MB-468): 91%
